High-throughput results as filed in PubChem BioAssay.
Only some compounds are listed: those with a hit (about 1.1% of all), similar ones and a draw of the others.
p47phox inh: p47phox (human) inhibition; AID 1274; 220,000 compounds, 0.53% hits; P14598; p47phox/p22phox peptide binding, fluorescence polarization, 2 h; inhibition, % at 24.7 µM;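 active means inhibition above about 30%, limit read from the data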
Furin inh: human furin inhibition. purified furin, fluorogenic substrate cleavage. AID 463115. 220,000 compounds, 0.061% hits. P09958. inhibition, % at 20 µM or 30 µM; in the data active means inhibition above about 25%
RBBP9 inh: blocks human serine hydrolase RBBP9; O75884; recombinant RBBP9, FP-Rh probe fluorescence polarization; inhibition, % at 7.94 µM; 220,000 compounds, 0.2% hits;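 active means inhibition above the campaign mean of all tested compounds plus 3 SD, cut at about 14% in these data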
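Test system: recombinant human RBBP9; Timing: 30 min then 45 min, 25 °C; Detection: fluorescence polarization; Control set: RBBP9 with DMSO as uninhibited control, no-protein wells as full inhibition; Compound dosing: one concentration, 7.94 µM nominal, 0.794% DMSO; Probe or stimulus: FP-Rh activity-based probe, 375 nM before mixing.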
m-calpain inh: inhibitors of pig calpain II. purified calpain II, fluorogenic peptide substrate, 30 min. inhibition, % at 16 µM. 220,000 compounds, 0.37% hits;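 active means inhibition above about 50%, limit read from the data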
Of the large screens only hits and unclear results are named; the others gave an inactive call.

CN(C)c1ncc(/C=C2/C(=O)NC(=S)N(C3CCCCC3)C2=O)cn1	none
CCOC(=O)C1=C(c2ccccc2)NC(N)=NC1c1ccc(OCc2ccc(C(=O)OC)cc2)cc1 (stereo not drawn)	p47phox inh 84
COc1cccc2cc(-c3nc(-c4cccs4)cs3)c(=O)oc12	none
C=CCNc1cnn(-c2ccc(C)cc2)c(=O)c1Sc1ccc(C)cc1	m-calpain inh 65.3
CCn1c(=O)c(C)nn2c3ccccc3nc12	none
O=S1(=O)C=C(SCc2ccc(Cl)c(Cl)c2)Nc2ccccc21	m-calpain inh 53
Cc1nc2cc(C)c(C)cc2s1	none
N=c1n(Cc2ccccc2)c2ccccc2n1CC(O)COc1ccc(Cl)cc1Cl (stereo not drawn)	p47phox inh 48, m-calpain inh 52
CC(=O)Nc1cccc(Cn2cccn2)c1	none
Cc1cccc(Oc2ccc(Cl)cc2N)c1	m-calpain inh 50
CCCOCC(O)CCc1n[nH]c(=S)n1-c1ccccc1 (stereo not drawn)	none
Cc1ccc(C(=O)NNC(=O)c2ccc3ncccc3c2)cc1	p47phox inh 33, m-calpain inh 52
CCN(CC)C(=O)CSc1nc(N)c2c3c(sc2n1)CC(C)CC3 (stereo not drawn)	p47phox inh 58.7
Cc1ccc2nc(/C(C#N)=C/c3cn[nH]c3-c3ccc(F)cc3)[nH]c2c1	Furin inh 28
COc1ccc(C(=O)COC(=O)c2ccc(OC)c(OC)c2)cc1OC	p47phox inh 95.9
Cc1ccccc1Nc1nnc(SCc2nc3ccccc3c(=O)[nH]2)s1	none
O=C(NCCCO)c1ccc2nc(-c3ccco3)c(-c3ccco3)nc2c1	none
CC1(C)CC(=O)C2=C(C1)Nc1cc3c(cc1C2c1ccc2c(c1)OCO2)OCO3 (stereo not drawn)	p47phox inh 59.4
CN(c1ccccc1)S(=O)(=O)c1cccc(NC(=O)C2CC(=O)N(Cc3ccccc3)C2)c1 (stereo not drawn)	p47phox inh active
Nc1cc(Cl)ccc1C(=O)OCC(=O)N1CCOCC1	none
CCc1nnc(NS(=O)(=O)c2ccc(NC(=S)NC(=O)c3ccc(Br)cc3)cc2)s1	m-calpain inh 70.4
Cc1ccc(NC(=O)CSc2nnc(-c3ccncc3)o2)cc1C	none (no result: p47phox inh)
CC(C)CCN(C(=S)NC(=O)C1CCCCC1)c1c(N)n(Cc2ccccc2)c(=O)[nH]c1=O	m-calpain inh 64
Cc1ccc(NC(=O)CCOc2ccccc2C)cc1F	none
CCOC(=O)c1c(/N=C/C2=C(O)CCCC2=O)sc(C)c1C	Furin inh 28
Cc1c(CCOC(=O)C23CC4(C)CC(C)(CC(C)(C4)C2)C3)sc[n+]1CC(=O)c1ccccc1	p47phox inh 33
CCN(CC)S(=O)(=O)c1cc(NC(=O)CN2C(=O)NC3(CCCc4ccccc43)C2=O)ccc1C (stereo not drawn)	none
O=C(O)c1cc(S(=O)(=O)N2CCOCC2)ccc1N1CCCCC1	none
CCc1cc(CNC(=O)CC2C(=O)NCCN2Cc2c(F)cccc2Cl)on1 (stereo not drawn)	p47phox inh 91.3
Cc1nc(SCC(=O)NC(C)c2ccccc2)c2oc3ccccc3c2n1 (stereo not drawn)	m-calpain inh 57
COc1ccc(S(=O)(=O)Nc2cc(C(C)C)c(O)cc2C)cc1	Furin inh 30
O=C(O)c1cccc(NC(=S)N/N=C/c2ccccc2OCc2cccc(Br)c2)c1	m-calpain inh 56
Cc1cc(C)n2c(=S)[nH]nc2n1	p47phox inh 40
Cc1oc2c(c1C(=O)c1ccc(Cl)cc1)C(=O)C(=O)c1ccccc1-2	m-calpain inh 62
Nc1cc(Cl)ccc1Oc1ccccc1	none
CCN1CCN(Cc2ccc(NC(=O)c3ccc(C)c(NC(=O)C(=O)c4c[nH]c5ccccc45)c3)cc2C(F)(F)F)CC1	p47phox inh 59 (no result: RBBP9 inh)
CN1CCN(CCCC(=O)c2ccc(F)cc2)CC1	p47phox inh 63.9
O=S(=O)(O/N=C1\CCCc2ccccc21)c1ccccc1	none
Cc1ccc(-n2ncc3c(SCC(=O)NNC(=O)c4ccco4)ncnc32)cc1	none
CCCc1ccc(OC(=O)c2cccs2)cc1	none
COc1ccc2c(c1)C(=O)CC(O)(C(F)F)O2 (stereo not drawn)	m-calpain inh 51
O=C1N(c2cccc(Cl)c2)C(c2ccc(Cl)cc2)N2CCCN12 (stereo not drawn)	none
CCOc1ccc(Cn2c3ccc(OC)cc3c3nc4ccccc4nc32)cc1	p47phox inh 44
CCOc1ccc(-n2c(SCc3ccc(C#N)cc3)nnc2-c2cccnc2)cc1	none
CCC1=C(OC(=O)N(CC)CC)N2C(=O)OC(=NCC(=O)OC)[C@]2(Cc2ccccc2)[C@H]2C1=CC[C@H]1C(=O)NC(=O)[C@H]12	none (no result: RBBP9 inh)
